Values after ≈ are worked out from the molar mass of the structure shown. Active and inactive are the calls of the source. The calls are words filed in the database; no cut-off is given here.
Tests used:
[1] = Cytotoxicity against human U937 cells assessed as cell viability at 20 ug/ml after 72 hrs by MTT assay; type: cell-based, U-937; conditions: read-out: Activity
In short: (§1)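 U937 human monocytic cells plated at 1 × 10^5 cells/mL and allowed to adhere for 1 h at 37 °C in 5% CO2. Non-adherent cells were washed off with RPMI 1640. Adherent cells were exposed to compound in triplicate, with medium alone as the live control and 3% Tween 20 as the dead control. MTT (5 mg/mL in PBS) was then added for 3 h at 37 °C. Formazan was dissolved in 0.4 M HCl/isopropanol and absorbance read at 600 nm. Results are expressed as % cell viability.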

[2] = test system: Serum; assay: Stability of the compound in 80% human blood serum assessed as hydrolysis to 2-bromo-6-(1H-imidazol-1-yl)-7H-indeno[2,1-c]quinolin-7-one oxime at 1 mg after 24 hrs at 37 degC by LC-MS analysis; type: ADME, cell-free; design: scale not given: the % may be the effect or the level left
In short: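 Enzymatic hydrolysis: 1 mg prodrug dissolved in 1 mL ethanol, then 200 µL preheated human blood serum diluted to 80% with 0.16 M phosphate buffer (pH 7.4) was added. Samples were kept at 37 °C (24 h) and centrifuged 10 min at 10,000 rpm. Remaining prodrug in the supernatant was monitored by TLC and LC-MS. t1/2 is the time to 50% hydrolysis.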

[3] = Octanol-water partition coefficient, log P of the compound at pH 7.4 at room temperature by UV spectrophotometric analysis; type: physicochemical
In short: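 Shake-flask method at room temperature: 1-octanol and phosphate buffer (pH 7.4) were pre-saturated by shaking for 24 h. Compound at 10^-4 M in equal volumes of both phases was shaken vigorously for 1 h, left to stand 15 min, then centrifuged 10 min at 10,000 rpm. UV absorbance of each phase was read at 280 nm against blanks, and P was taken as the octanol/water absorbance ratio.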

[4] = Stability of the compound in 10% aqueous ammonia buffer at pH 8 assessed as hydrolysis to 2-bromo-6-(1H-imidazol-1-yl)-7H-indeno[2,1-c]quinolin-7-one oxime at 1 mg at 37 degC by LC-MS analysis; type: physicochemical; design: scale not given: the % may be the effect or the level left
In short: (§2)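 Chemical hydrolysis: 1 mg prodrug dissolved in 1 mL of 10% aqueous ammonia in methanol (pH 8) and held in a thermostatted water bath at 37 °C, up to 24 h. Conversion to the parent oxime was followed by TLC and LC-MS. t1/2 is the time to 50% hydrolysis.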

[5] = Cytotoxicity against human U937 cells assessed as cell viability at 1.25 ug/ml after 72 hrs by MTT assay; type: cell-based, U-937; conditions: read-out: Activity; in short: as §1
[6] = test system: Mycobacterium tuberculosis; assay: Antimicrobial activity against Mycobacterium tuberculosis H37Rv ATCC 27294 after 16 to 24 hrs by microplate alamar blue assay; type: functional
In short: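 M. tuberculosis H37Rv inoculum 2×10^5 cfu/mL (100 µL) added to twofold dilutions in Middlebrook 7H12 medium; final test range 128 µM to 0.5 µM from 12.8 mM DMSO stocks. Incubated 37 °C; day 7 Tween 80 plus Alamar Blue added, further 16-24 h at 37 °C. Fluorescence ex 530/em 590 nm; MIC = lowest concentration giving >90% fluorescence reduction versus replicate bacteria-only controls. Rifampin, isoniazid controls.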

[7] = Cytotoxicity against human U937 cells assessed as cell viability at 10 ug/ml after 72 hrs by MTT assay; type: cell-based, U-937; conditions: read-out: Activity; in short: as §1
[8] = Half life in 10% aqueous ammonia buffer at pH 8 assessed as hydrolysis to 2-bromo-6-(1H-imidazol-1-yl)-7H-indeno[2,1-c]quinolin-7-one oxime at 37 degC by LC-MS analysis; type: physicochemical; in short: as §2
[9] = Selectivity index, ratio CC50 for human U937 cells to MIC for Mycobacterium tuberculosis H37Rv ATCC 27294; type: functional, U-937
[10] = Cytotoxicity against human U937 cells assessed as cell viability at 5 ug/ml after 72 hrs by MTT assay; type: cell-based, U-937; conditions: read-out: Activity; in short: as §1

SMILES: CC(=O)OC1(C)c2ccccc2-c2c1c(-n1ccnc1)nc1ccc(Br)cc21 (stereo not drawn)
- viability at 72 h, 20 ug/ml [1]: 35%
- Activity [2]: Not Active
- logD [3]: 2.7
- Activity [4]: 90%
- viability at 72 h, 1.25 ug/ml [5]: 94%
- MIC [6]: 1.88 µg/mL (≈ 4.33 µM)
- viability at 72 h, 10 ug/ml [7]: 63%
- half-life [8]: 240 h
- Selectivity Index [9]: 7.5
- viability at 72 h, 5 ug/ml [10]: 90%

SMILES: CC(C)C[C@H](NC(=O)OCC1c2ccccc2-c2ccccc21)C(=O)O/N=C1\c2ccccc2-c2c1c(N1CCN(c3ccccn3)CC1)nc1ccc(Br)cc21
- MIC [6]: inactive

SMILES: CCCCCCCCCCCCCCC(=O)OC1(C)c2ccccc2-c2c1c(-n1ccnc1)nc1ccc(Br)cc21 (stereo not drawn)
- MIC [6]: inactive

SMILES: CCCCCC(=O)O/N=C1\c2ccccc2-c2c1c(N1CCN(c3ccccn3)CC1)nc1ccc(Br)cc21
- viability at 72 h, 20 ug/ml [1]: 87%
- Activity [2]: 5%
- logD [3]: 2.1
- Activity [4]: 95%
- viability at 72 h, 1.25 ug/ml [5]: 96%
- MIC [6]: 3.16 µg/mL (≈ 5.41 µM)
- viability at 72 h, 10 ug/ml [7]: 85%
- half-life [8]: 576 h
- Selectivity Index [9]: >13
- viability at 72 h, 5 ug/ml [10]: 86%

SMILES: COc1nc2ccc(Br)cc2cc1[C@@H](c1ccccc1)[C@@](O)(CCN(C)C)c1cccc2ccccc12 [BEDAQUILINE]
- MIC [6]: 0.06 µg/mL (≈ 0.108 µM)

SMILES: CCCCCCCCCCCC(=O)O/N=C1\c2ccccc2-c2c1c(N1CCN(c3ccccn3)CC1)nc1ccc(Br)cc21
- MIC [6]: inactive

SMILES: CCCC(=O)OC1(C)c2ccccc2-c2c1c(-n1ccnc1)nc1ccc(Br)cc21 (stereo not drawn)
- MIC [6]: inactive

SMILES: CCCCCCCCCCCCCCC(=O)O/N=C1\c2ccccc2-c2c1c(N1CCN(c3ccccn3)CC1)nc1ccc(Br)cc21
- MIC [6]: inactive

SMILES: CC(=O)O/N=C1\c2ccccc2-c2c1c(N1CCN(c3ccccn3)CC1)nc1ccc(Br)cc21
- MIC [6]: inactive

SMILES: O/N=C1\c2ccccc2-c2c1c(N1CCN(c3ccccn3)CC1)nc1ccc(Br)cc21
- viability at 72 h, 20 ug/ml [1]: 49%
- logD [3]: 3.3
- viability at 72 h, 1.25 ug/ml [5]: 100%
- MIC [6]: 6.25 µg/mL (≈ 12.9 µM)
- viability at 72 h, 10 ug/ml [7]: 56%
- Selectivity Index [9]: 71
- viability at 72 h, 5 ug/ml [10]: 100%

SMILES: O=C(CNC(=O)OCC1c2ccccc2-c2ccccc21)O/N=C1\c2ccccc2-c2c1c(N1CCN(c3ccccn3)CC1)nc1ccc(Br)cc21
- Activity [2]: 29%
- logD [3]: 1.4
- Activity [4]: 90%
- viability at 72 h, 1.25 ug/ml [5]: 68%
- MIC [6]: 6 µg/mL (≈ 7.84 µM)
- viability at 72 h, 10 ug/ml [7]: 73%
- half-life [8]: 36 h

SMILES: O=C(O/N=C1\c2ccccc2-c2c1c(N1CCN(c3ccccn3)CC1)nc1ccc(Br)cc21)C1CC1
- MIC [6]: inactive

SMILES: CCCCCCCCCCCCCC(=O)OC1(C)c2ccccc2-c2c1c(-n1ccnc1)nc1ccc(Br)cc21 (stereo not drawn)
- MIC [6]: inactive

SMILES: CCCCC(=O)O/N=C1\c2ccccc2-c2c1c(N1CCN(c3ccccn3)CC1)nc1ccc(Br)cc21
- MIC [6]: inactive

SMILES: CN(C)C(=O)O/N=C1\c2ccccc2-c2c1c(N1CCN(c3ccccn3)CC1)nc1ccc(Br)cc21
- viability at 72 h, 20 ug/ml [1]: 47%
- Activity [2]: Not Active
- logD [3]: 2.3
- Activity [4]: Not Active
- viability at 72 h, 1.25 ug/ml [5]: 100%
- MIC [6]: 1.56 µg/mL (≈ 2.8 µM)
- viability at 72 h, 10 ug/ml [7]: 68%
- Selectivity Index [9]: 88
- viability at 72 h, 5 ug/ml [10]: 100%

SMILES: CC(C)(C)OC(=O)NC1(C(=O)O/N=C2\c3ccccc3-c3c2c(N2CCN(c4ccccn4)CC2)nc2ccc(Br)cc32)CCCC1
- MIC [6]: inactive

SMILES: CN(C)C(=O)O/N=C1\c2ccccc2-c2c1c(-n1ccnc1)nc1ccc(Br)cc21
- viability at 72 h, 20 ug/ml [1]: 50%
- Activity [2]: Not Active
- logD [3]: 1.1
- Activity [4]: Not Active
- viability at 72 h, 1.25 ug/ml [5]: 77%
- MIC [6]: 0.27 µg/mL (≈ 0.584 µM)
- viability at 72 h, 10 ug/ml [7]: 61%
- Selectivity Index [9]: 49
- viability at 72 h, 5 ug/ml [10]: 82%

SMILES: CSCC[C@H](NC(=O)OC(C)(C)C)C(=O)O/N=C1\c2ccccc2-c2c1c(N1CCN(c3ccccn3)CC1)nc1ccc(Br)cc21
- MIC [6]: inactive

SMILES: CCCCCCC(=O)O/N=C1\c2ccccc2-c2c1c(N1CCN(c3ccccn3)CC1)nc1ccc(Br)cc21
- MIC [6]: inactive

SMILES: O/N=C1\c2ccccc2-c2c1c(-n1ccnc1)nc1ccc(Br)cc21
- viability at 72 h, 20 ug/ml [1]: 77%
- logD [3]: 0.2
- viability at 72 h, 1.25 ug/ml [5]: 100%
- MIC [6]: < 0.39 µg/mL
- viability at 72 h, 10 ug/ml [7]: 77%
- Selectivity Index [9]: >5
- viability at 72 h, 5 ug/ml [10]: 91%

SMILES: CC1(O)c2ccccc2-c2c1c(-n1ccnc1)nc1ccc(Br)cc21 (stereo not drawn)
- viability at 72 h, 20 ug/ml [1]: 37%
- logD [3]: 1.7
- viability at 72 h, 1.25 ug/ml [5]: 93%
- MIC [6]: 0.78 µg/mL (≈ 1.99 µM)
- viability at 72 h, 10 ug/ml [7]: 64%
- Selectivity Index [9]: 4.3
- viability at 72 h, 5 ug/ml [10]: 64%

SMILES: CN(C)C(=O)OC1(C)c2ccccc2-c2c1c(-n1ccnc1)nc1ccc(Br)cc21 (stereo not drawn)
- Activity [2]: Not Active
- logD [3]: 1.9
- Activity [4]: Not Active
- viability at 72 h, 1.25 ug/ml [5]: 63%
- MIC [6]: 6 µg/mL (≈ 12.9 µM)
- viability at 72 h, 10 ug/ml [7]: 69%

SMILES: CC(C)C[C@H](NC(=O)OC(C)(C)C)C(=O)O/N=C1\c2ccccc2-c2c1c(N1CCN(c3ccccn3)CC1)nc1ccc(Br)cc21
- MIC [6]: inactive

SMILES: CCCCCCCCC(=O)O/N=C1\c2ccccc2-c2c1c(N1CCN(c3ccccn3)CC1)nc1ccc(Br)cc21
- MIC [6]: inactive

SMILES: CCCC(=O)O/N=C1\c2ccccc2-c2c1c(N1CCN(c3ccccn3)CC1)nc1ccc(Br)cc21
- MIC [6]: inactive

SMILES: CCC(=O)OC1(C)c2ccccc2-c2c1c(-n1ccnc1)nc1ccc(Br)cc21 (stereo not drawn)
- MIC [6]: inactive

SMILES: O=C(/C=C/c1ccco1)O/N=C1\c2ccccc2-c2c1c(N1CCN(c3ccccn3)CC1)nc1ccc(Br)cc21
- Activity [2]: Not Active
- logD [3]: 1.4
- Activity [4]: 95%
- viability at 72 h, 1.25 ug/ml [5]: 100%
- MIC [6]: 6 µg/mL (≈ 9.89 µM)
- viability at 72 h, 10 ug/ml [7]: 85%
- half-life [8]: 96 h

SMILES: CCCCCCCCCC(=O)O/N=C1\c2ccccc2-c2c1c(N1CCN(c3ccccn3)CC1)nc1ccc(Br)cc21
- MIC [6]: inactive

SMILES: CCCCCCCCCCCCCC(=O)O/N=C1\c2ccccc2-c2c1c(-n1ccnc1)nc1ccc(Br)cc21
- MIC [6]: inactive
